ChEMBL document CHEMBL3860059, “Design, Synthesis, and Biological Evaluation of First-in-Class Dual Acting Histone Deacetylases (HDACs) and Phosphodiesterase 5 (PDE5) Inhibitors for the Treatment of Alzheimer's Disease” (J Med Chem, 2016)

Key:
[1] = molecular target: T1, Protein deacetylase HDAC6 (Homo sapiens, UniProt Q9UBN7); assay: Inhibition of full length recombinant human N-terminal GST tagged HDAC6 expressed in baculovirus infected Sf9 cells using fluorogenic HDAC substrate after 30 mins by fluorescence analysis
T1 sequence (Q9UBN7 whole entry): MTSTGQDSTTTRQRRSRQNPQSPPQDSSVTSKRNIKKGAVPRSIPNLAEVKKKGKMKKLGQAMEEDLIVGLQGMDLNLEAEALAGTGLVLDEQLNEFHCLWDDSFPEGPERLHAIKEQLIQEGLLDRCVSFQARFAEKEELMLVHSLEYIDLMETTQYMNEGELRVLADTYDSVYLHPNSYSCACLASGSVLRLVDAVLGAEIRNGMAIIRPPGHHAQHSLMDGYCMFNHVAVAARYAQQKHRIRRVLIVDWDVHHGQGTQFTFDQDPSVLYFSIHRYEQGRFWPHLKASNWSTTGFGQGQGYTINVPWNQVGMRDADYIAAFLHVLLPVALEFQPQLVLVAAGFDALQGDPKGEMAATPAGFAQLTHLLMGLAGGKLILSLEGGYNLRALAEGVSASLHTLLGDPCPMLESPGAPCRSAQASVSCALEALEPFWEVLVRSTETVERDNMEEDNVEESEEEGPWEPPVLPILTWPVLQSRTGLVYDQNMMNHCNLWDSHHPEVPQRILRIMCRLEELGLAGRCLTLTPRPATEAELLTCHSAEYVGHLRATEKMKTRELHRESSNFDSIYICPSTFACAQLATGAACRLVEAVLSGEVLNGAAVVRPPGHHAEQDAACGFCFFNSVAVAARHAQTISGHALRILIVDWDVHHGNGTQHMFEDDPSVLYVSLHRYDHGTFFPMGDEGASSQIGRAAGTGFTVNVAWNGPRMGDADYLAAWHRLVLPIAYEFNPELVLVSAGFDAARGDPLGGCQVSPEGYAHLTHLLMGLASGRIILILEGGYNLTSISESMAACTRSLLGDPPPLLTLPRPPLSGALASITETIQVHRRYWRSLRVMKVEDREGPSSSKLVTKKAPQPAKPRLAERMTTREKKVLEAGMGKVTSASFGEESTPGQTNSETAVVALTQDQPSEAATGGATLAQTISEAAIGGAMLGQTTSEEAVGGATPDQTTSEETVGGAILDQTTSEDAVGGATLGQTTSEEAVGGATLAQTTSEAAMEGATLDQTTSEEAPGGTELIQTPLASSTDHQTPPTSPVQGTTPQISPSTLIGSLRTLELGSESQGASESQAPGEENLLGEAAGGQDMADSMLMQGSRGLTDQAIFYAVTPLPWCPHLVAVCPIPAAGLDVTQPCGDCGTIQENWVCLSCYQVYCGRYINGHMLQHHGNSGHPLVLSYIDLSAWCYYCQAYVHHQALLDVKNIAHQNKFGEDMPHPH
Method in brief: (§1)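 Full-length human recombinant HDAC1 (0.4 μg/mL final), HDAC2 (1.5 μg/mL), HDAC3/NCOR2 (0.1 μg/mL) or HDAC6 (3.6 μg/mL) with 10 μM fluorogenic acetyl-lysine substrate and 0.1 mg/mL BSA, 1% DMSO, 30 min at 37 °C; lysine developer 20 min at room temperature; fluorescence ex 355/em 460 nm. Vehicle = positive control, no enzyme = negative; IC50 from curve fit.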

Histone deacetylase 2 = Histone deacetylase 2 (Homo sapiens, UniProt Q92769); assay: Inhibition of full length recombinant human C-terminal His-tagged HDAC2 expressed in baculovirus infected Sf9 cells using fluorogenic HDAC substrate after 30 mins by fluorescence analysis; method in brief: as §1
[2] = molecular target: cGMP-specific 3',5'-cyclic phosphodiesterase (Homo sapiens, UniProt O76074); assay: Inhibition of full length recombinant human N-terminal GST-tagged PDE5A1 expressed in baculovirus infected Sf9 cells using cGMP as substrate after 30 mins by HTRF assay
Histone deacetylase 1 = Histone deacetylase 1 (Homo sapiens, UniProt Q13547); assay: Inhibition of full length recombinant human C-terminal His/Flag-tagged HDAC1 expressed in baculovirus infected Sf9 cells using fluorogenic HDAC substrate after 30 mins by fluorescence analysis; method in brief: as §1
[3] = Passive membrane permeability of the compound at 50 uM after 18 hrs by PAMPA; type: ADME; settings: read-out: Peff
Method in brief: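 PAMPA: 50 μM donor solution in PBS/EtOH 70:30 over PVDF membrane precoated with PBL/dodecane (20 mg/mL); PBS/EtOH acceptor; 18 h at 20 °C without shaking; duplicates; donor and acceptor concentrations by UV absorbance corrected against vehicle.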

[4] = Selectivity ratio of pLC50 for mouse primary glial cells to pLC50 for human THLE2 cells; type: ADME, cell-based; settings: mouse primary glial cells versus THLE2 cells
[5] = Cytotoxicity against human THLE2 cells assessed as reduction in cell viability after 72 hrs by ATP Vialight assay; type: toxicity, cell-based, THLE-2; settings: read-out: LC50
Method in brief: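 Immortalized human liver THLE-2 cells in BEGM with 0.7 μg/mL phosphoethanolamine, 0.5 ng/mL EGF, antibiotics and 10% FBS, seeded at 10,000 cells/well and left 24 h at 37 °C. Compounds were added at final 0–100 μM in 1% DMSO for 72 h. Cellular ATP was read by luminescence after 45 min lysis.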

[6] = Selectivity ratio of pIC50 for full length recombinant human N-terminal GST tagged HDAC6 expressed in baculovirus infected Sf9 cells to pIC50 for full length recombinant human C-terminal His/Flag-tagged HDAC1 expressed in baculovirus infected Sf9 cells
[7] = molecular target: Histone deacetylase 3/Nuclear receptor corepressor 2 (HDAC3/NCoR2) (Homo sapiens, UniProt O15379); assay: Inhibition of full length recombinant human C-terminal His-tagged HDAC3/N-terminal GST-tagged NCOR2 (395 to 489 residues) expressed in baculovirus infected Sf9 cells using fluorogenic HDAC substrate after 30 mins by fluorescence analysis
Histone deacetylase 3/Nuclear receptor corepressor 2 (HDAC3/NCoR2), sequence (O15379 whole entry, the tested form may be a part): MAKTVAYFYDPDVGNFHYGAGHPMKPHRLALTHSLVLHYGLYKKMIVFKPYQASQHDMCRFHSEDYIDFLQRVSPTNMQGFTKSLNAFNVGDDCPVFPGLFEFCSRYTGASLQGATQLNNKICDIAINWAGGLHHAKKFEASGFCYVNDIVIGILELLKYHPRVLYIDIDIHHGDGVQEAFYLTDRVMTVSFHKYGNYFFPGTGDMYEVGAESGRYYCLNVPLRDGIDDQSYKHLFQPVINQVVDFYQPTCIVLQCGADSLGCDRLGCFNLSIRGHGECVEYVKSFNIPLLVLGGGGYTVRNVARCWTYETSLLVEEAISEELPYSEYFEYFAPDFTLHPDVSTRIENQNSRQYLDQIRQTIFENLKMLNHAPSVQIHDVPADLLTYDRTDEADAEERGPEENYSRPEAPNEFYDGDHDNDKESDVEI
Histone deacetylase 3/Nuclear receptor corepressor 2 (HDAC3/NCoR2), sequence (Q9Y618 whole entry, further chain, the tested form may be a part): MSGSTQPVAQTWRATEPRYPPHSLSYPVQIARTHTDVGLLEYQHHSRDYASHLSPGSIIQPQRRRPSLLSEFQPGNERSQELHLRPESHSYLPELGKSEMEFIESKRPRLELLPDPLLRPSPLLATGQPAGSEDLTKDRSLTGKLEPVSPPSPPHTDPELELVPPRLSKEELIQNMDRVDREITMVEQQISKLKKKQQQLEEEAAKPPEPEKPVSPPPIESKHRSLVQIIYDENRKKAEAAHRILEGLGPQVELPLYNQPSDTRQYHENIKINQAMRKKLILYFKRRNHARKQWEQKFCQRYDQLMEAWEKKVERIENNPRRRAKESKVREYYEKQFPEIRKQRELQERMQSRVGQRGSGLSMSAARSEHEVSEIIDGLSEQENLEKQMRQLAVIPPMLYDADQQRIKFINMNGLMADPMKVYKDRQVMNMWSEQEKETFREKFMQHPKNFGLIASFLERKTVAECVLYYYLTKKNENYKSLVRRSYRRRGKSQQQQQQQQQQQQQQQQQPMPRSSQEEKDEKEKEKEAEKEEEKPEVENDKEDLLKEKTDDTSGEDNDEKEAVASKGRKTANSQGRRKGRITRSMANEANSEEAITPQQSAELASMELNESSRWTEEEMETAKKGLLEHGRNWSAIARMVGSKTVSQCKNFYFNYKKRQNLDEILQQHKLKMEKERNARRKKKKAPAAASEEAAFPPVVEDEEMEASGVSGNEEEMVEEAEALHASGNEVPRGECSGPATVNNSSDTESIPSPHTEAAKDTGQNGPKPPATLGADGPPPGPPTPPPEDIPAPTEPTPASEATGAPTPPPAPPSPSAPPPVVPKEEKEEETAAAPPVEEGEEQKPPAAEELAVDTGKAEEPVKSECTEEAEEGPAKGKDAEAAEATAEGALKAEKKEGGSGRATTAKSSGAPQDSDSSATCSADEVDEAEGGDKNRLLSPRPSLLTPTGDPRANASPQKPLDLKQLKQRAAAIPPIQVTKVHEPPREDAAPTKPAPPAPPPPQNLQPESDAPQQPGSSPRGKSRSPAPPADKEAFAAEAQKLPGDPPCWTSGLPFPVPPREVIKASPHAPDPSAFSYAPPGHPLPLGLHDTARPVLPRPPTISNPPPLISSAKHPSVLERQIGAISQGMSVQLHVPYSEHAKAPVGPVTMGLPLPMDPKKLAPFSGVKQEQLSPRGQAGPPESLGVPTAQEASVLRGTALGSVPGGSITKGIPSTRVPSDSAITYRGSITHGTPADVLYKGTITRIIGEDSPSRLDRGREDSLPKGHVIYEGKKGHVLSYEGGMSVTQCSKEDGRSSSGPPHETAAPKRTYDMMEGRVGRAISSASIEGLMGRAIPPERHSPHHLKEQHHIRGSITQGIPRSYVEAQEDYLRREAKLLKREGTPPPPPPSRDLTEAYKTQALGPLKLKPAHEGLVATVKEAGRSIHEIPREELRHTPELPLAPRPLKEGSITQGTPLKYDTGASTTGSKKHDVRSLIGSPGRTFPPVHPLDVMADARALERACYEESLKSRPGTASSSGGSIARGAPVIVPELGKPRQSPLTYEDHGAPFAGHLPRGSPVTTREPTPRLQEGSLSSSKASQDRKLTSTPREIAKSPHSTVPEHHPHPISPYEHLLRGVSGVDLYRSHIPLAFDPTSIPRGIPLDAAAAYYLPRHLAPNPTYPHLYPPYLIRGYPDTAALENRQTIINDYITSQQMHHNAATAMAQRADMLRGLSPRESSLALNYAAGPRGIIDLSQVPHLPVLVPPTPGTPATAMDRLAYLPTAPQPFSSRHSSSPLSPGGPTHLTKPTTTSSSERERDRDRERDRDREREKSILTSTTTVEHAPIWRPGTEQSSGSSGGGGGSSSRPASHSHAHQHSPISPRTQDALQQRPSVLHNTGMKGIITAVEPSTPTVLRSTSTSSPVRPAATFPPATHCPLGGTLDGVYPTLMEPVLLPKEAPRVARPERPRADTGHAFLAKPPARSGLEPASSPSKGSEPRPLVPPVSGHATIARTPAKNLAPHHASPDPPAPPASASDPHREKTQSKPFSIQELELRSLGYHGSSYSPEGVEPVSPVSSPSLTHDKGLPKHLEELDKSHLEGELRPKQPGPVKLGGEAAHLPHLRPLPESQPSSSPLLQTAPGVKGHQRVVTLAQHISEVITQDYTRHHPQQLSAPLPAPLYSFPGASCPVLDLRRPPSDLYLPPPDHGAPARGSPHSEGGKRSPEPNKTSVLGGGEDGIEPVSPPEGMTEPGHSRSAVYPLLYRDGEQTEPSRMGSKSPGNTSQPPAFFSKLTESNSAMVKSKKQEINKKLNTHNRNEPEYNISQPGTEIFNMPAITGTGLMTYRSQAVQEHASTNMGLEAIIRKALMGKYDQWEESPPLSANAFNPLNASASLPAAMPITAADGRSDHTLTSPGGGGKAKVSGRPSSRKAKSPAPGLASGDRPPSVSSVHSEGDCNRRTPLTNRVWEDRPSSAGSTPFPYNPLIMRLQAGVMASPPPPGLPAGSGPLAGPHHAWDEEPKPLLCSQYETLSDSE

Histone deacetylase 2, sequence (Q92769 whole entry): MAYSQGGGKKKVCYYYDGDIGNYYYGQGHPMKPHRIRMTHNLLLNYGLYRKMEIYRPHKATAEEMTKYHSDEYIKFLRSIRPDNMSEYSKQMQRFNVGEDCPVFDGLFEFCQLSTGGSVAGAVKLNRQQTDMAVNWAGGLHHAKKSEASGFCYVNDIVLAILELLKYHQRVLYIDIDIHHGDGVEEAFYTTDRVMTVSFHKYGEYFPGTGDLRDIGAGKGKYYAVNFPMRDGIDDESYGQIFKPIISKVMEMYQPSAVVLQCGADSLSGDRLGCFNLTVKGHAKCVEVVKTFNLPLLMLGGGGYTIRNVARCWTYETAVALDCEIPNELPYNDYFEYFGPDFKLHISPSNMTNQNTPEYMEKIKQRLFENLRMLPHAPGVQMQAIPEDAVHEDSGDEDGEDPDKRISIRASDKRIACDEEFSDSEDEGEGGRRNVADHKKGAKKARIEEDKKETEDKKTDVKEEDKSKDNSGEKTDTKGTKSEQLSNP
Histone deacetylase 1, sequence (Q13547 whole entry): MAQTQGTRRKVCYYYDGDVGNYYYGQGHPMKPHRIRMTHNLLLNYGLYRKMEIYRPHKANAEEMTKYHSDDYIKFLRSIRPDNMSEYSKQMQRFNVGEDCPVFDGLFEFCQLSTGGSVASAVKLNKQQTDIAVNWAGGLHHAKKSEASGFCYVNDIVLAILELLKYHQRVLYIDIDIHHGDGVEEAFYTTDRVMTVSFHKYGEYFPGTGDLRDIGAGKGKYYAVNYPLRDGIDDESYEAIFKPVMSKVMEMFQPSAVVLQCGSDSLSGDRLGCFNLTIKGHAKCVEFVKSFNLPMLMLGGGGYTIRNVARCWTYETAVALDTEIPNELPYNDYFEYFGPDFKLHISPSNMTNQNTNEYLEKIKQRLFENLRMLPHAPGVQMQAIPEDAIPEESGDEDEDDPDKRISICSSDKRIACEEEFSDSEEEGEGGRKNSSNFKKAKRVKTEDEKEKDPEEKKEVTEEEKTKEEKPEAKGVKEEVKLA

Row | SMILES | IC50 [1] [nM] | IC50 (Histone deacetylase 2) [µM] | IC50 [2] [nM] | IC50 (Histone deacetylase 1) [nM] | Papp at 18 h, 50 µM [3] [×10⁻⁶ cm/s] | selectivity ratio [4] | CC50 at 72 h [5] [nM] | Ratio pIC50 [6] | IC50 [7] [nM]
1 | CCCc1nn(C)c2c(=O)[nH]c(-c3cc(Cc4ccc(/C=C/C(=O)NO)cc4)ccc3OCC)nc12 | 1790 | > 20 | 122 | 1530 |  |  |  |  | 
2 | CCCc1nn(C)c2c(=O)[nH]c(-c3cc(NC4CCN(c5ncc(C(=O)NO)cn5)CC4)ccc3OCC)nc12 | 441 | 0.49 | 5 | 68 | 1.34 | < 0.4 | 2570 | > 0.6 | 31
3 | CCCc1nn(C)c2c(=O)[nH]c(-c3cc(S(=O)(=O)N4CCN(CCCC(=O)NO)CC4)ccc3OCC)nc12 | 360 | 4.64 | 2 | 1100 |  |  |  |  | 
4 | CCCc1nn(C)c2c(=O)[nH]c(-c3cc(N4CCCC5(CCC(C(=O)NO)CC5)C4)ccc3OCC)nc12 (configuration not stated) | 10100 | > 20 | 40 | 9270 |  |  |  |  | 
5 | CCCc1nn(C)c2c(=O)[nH]c(-c3cc(CN4CC(C(=O)NO)C4)ccc3OCC)nc12 | > 10000 | > 20 | 303 | > 20000 |  |  |  |  | 
6 | CCCc1nn(C)c2c(=O)[nH]c(-c3cc(Oc4ccc(C(=O)NO)cc4)ccc3OCC)nc12 | 196 | 2.25 | 23 | 566 | 3.68 | < 0.4 |  |  | 
7 | CCCc1nn(C)c2c(=O)[nH]c(-c3cc(S(=O)(=O)N4CCC(CCC(=O)NO)CC4)ccc3OCC)nc12 | 87 | 1.94 | 0.5 | 406 |  |  |  |  | 
8 | CCCc1nn(C)c2c(=O)[nH]c(-c3cc(Cc4ccc(CCC(=O)NO)cc4)ccc3OCC)nc12 | 2350 | > 20 | 13 | 2420 |  |  |  |  | > 20000
9 | CCCc1nn(C)c2c(=O)[nH]c(-c3cc(CN4CCC(C(=O)NO)CC4)ccc3OCC)nc12 | 9640 | > 20 | 207 | 7620 |  |  |  |  | 
10 | CCCc1nn(C)c2c(=O)[nH]c(-c3cc(CCC(=O)NO)ccc3OCC)nc12 | 2120 | > 20 | 46 | 4810 |  |  |  |  | 
11 | CCCc1nn(C)c2c(=O)[nH]c(-c3cc(-c4ccc(C(=O)NO)cn4)ccc3OCC)nc12 | 79 | 1.87 | 4 | 354 | 0.92 | < 0.4 |  |  | 
12 | CCCc1nn(C)c2c(=O)[nH]c(-c3cc(-c4ccc(C(=O)NO)o4)ccc3OCC)nc12 | 5570 | > 20 | 5 | > 20000 |  |  |  |  | 
13 | CCCc1nn(C)c2c(=O)[nH]c(-c3cc(-c4ccc(C(=O)NO)nc4)ccc3OCC)nc12 | 861 | > 20 | 4 | 2360 | 1.52 | < 0.4 |  |  | 
14 | CCCc1nn(C)c2c(=O)[nH]c(-c3cc(CC(=O)NO)ccc3OCC)nc12 | > 20000 | > 20 | 19 | > 20000 |  |  |  |  | 
15 | CCCc1nn(C)c2c(=O)[nH]c(-c3cc(NC4CCC(C(=O)NO)CC4)ccc3OCC)nc12 (configuration not stated) | 12700 | > 20 | 22 | 5980 |  |  |  |  | 
